# Source: ChEMBL document CHEMBL1765040, “Synthesis and antiviral activity of N9-[3-fluoro-2-(phosphonomethoxy)propyl] analogues derived from N6-substituted adenines and 2,6-diaminopurines” (Bioorg Med Chem, 2011)
# pEC50: −log10 of the molar value. Calls of active or inactive are those of the source. The rule behind the calls is not given here.
# Tests used:
# [1] = test system: Human immunodeficiency virus 1; assay: Antiviral activity against HIV1 3B infected in human CEM cells assessed as inhibition of virus-induced syncytium formation after 4 to 5 days by microscopic analysis; format: functional, organism-based; conditions: Human immunodeficiency virus 1, 3B, CCRF-CEM
# Method in brief: (§1)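 CEM cells (~3 × 10^5 cells/mL) infected with 100 CCID50 per mL of HIV-1(IIIB) or HIV-2(ROD), with compound dilutions; 4–5 days at 37 °C, humidified CO2 atmosphere. Giant (syncytium) cell formation scored microscopically; EC50 is the concentration inhibiting giant cell formation by 50%.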
# [2] = test system: Human immunodeficiency virus 2; assay: Antiviral activity against HIV2 ROD infected in human CEM cells assessed as inhibition of virus-induced syncytium formation after 4 to 5 days by microscopic analysis; format: functional, organism-based; conditions: Human immunodeficiency virus 2, ISOLATE ROD, CCRF-CEM; method in brief: as §1
# [3] = Cytotoxicity against human CEM cells assessed as inhibition of cell proliferation after 72 hrs by coulter counter analysis; format: cell-based, CCRF-CEM
# Method in brief: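 CEM cells, (5–7.5) × 10^4 per well, with test compound, grown 72 h at 37 °C in humidified CO2 atmosphere; cells counted by Coulter counter. IC50 is the concentration inhibiting proliferation by 50%.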
# [4] = Cytotoxicity against human CEM cells assessed as minimum concentration required for morphological alteration by microscopic analysis; format: cell-based, CCRF-CEM
# [5] = test system: Moloney murine sarcoma virus; assay: Antiviral against Moloney murine sarcoma virus infected in mouse C3H/3T3 cells assessed as inhibition of virus-induced cell transformation after 6 days post infection by microscopic analysis; format: functional, organism-based; conditions: C3H/3T3, 144 h
# Method in brief: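 Murine embryo fibroblast C3H/3T3 monolayers infected with 75 focus-forming units of MSV, with test compound; transformation examined microscopically at day 6 postinfection. EC50 is the concentration inhibiting MSV-induced transformation by 50%.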
# [6] = target: N6-methyl-AMP deaminase, ADAL (Homo sapiens) (UniProt Q6DHV7); assay: Activity at human recombinant N6-methyl-AMP deaminase assessed as reaction rate after 60 mins by HPLC analysis
# Sequence of N6-methyl-AMP deaminase, ADAL (Homo sapiens) (Q6DHV7 whole entry, looked up): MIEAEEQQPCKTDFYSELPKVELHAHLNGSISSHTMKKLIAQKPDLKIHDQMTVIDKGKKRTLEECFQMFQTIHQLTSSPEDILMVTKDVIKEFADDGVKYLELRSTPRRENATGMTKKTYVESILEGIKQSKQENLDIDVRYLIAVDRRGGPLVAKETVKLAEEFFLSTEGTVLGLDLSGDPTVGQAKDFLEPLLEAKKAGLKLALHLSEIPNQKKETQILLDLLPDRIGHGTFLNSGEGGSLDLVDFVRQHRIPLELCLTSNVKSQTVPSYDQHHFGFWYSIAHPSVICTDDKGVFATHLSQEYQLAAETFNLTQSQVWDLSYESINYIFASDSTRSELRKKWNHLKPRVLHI
# [7] = Cytotoxicity against human MT4 cells; format: cell-based
# [8] = test system: Human immunodeficiency virus 1; assay: Antiviral activity against HIV1 infected in human MT4 cells assessed as inhibition of virus-induced cytopathicity; format: functional, organism-based; conditions: Human immunodeficiency virus 1, MT4
pEC50 [1],pEC50 [2],pEC50 [5],Activity [6],SMILES,CC50 at 72 h [3] [µM],MCC [4] [µM],CC50 [7] [µM],pEC50 [8]
4.38,4.65,< 4.00,4.17 nmol/min/mg,CCCNc1nc(N)nc2c1ncn2C[C@H](CF)OCP(=O)(O)O,> 276,> 100,–,–
4.85,4.64,4.30,64.5 nmol/min/mg,Nc1nc(NC2CC2)c2ncn(C[C@H](CF)OCP(=O)(O)O)c2n1,> 278,> 100,–,–
4.74,4.44,4.16,5.64 nmol/min/mg,C=CCNc1nc(N)nc2c1ncn2C[C@H](CF)OCP(=O)(O)O,> 278,> 100,–,–
4.59,4.95,5.16,1.98 nmol/min/mg,Nc1nc(NC2CC2)c2ncn(C[C@@H](CF)OCP(=O)(O)O)c2n1,> 278,> 100,–,–
< 3.61,< 3.61,< 4.00,inactive,C=CCNc1nc(N)nc2c1ncn2C[C@@H](CF)OCP(=O)(O)O,> 247,> 100,–,–
< 3.56,< 3.56,< 4.00,inactive,CCCNc1nc(N)nc2c1ncn2C[C@@H](CF)OCP(=O)(O)O,> 276,≥ 100,–,–

# Further lines, the compound ahead of its results:
SMILES,pEC50 [1],pEC50 [2],pEC50 [5],Activity [6],CC50 at 72 h [3] [µM],MCC [4] [µM],CC50 [7] [µM],pEC50 [8]
CCN(CC)c1nc(N)nc2c1ncn2C[C@@H](CF)OCP(=O)(O)O,< 4.00,< 4.00,< 4.00,–,> 100,> 100,–,–
Nc1nc(N2CCCC2)c2ncn(C[C@H](CF)OCP(=O)(O)O)c2n1,< 4.00,< 4.00,< 4.00,–,> 100,> 100,–,–
CCN(CC)c1nc(N)nc2c1ncn2C[C@H](CF)OCP(=O)(O)O,< 4.00,< 4.00,< 4.00,–,> 100,> 100,–,–
CN(C)CCNc1nc(N)nc2c1ncn2C[C@@H](CF)OCP(=O)(O)O,< 4.00,< 4.00,< 4.00,–,> 100,> 100,–,–
CN(C)CCNc1nc(N)nc2c1ncn2C[C@H](CF)OCP(=O)(O)O,< 4.28,–,–,–,> 53,–,–,–
Nc1nc(N)c2ncn(C[C@H](CF)OCP(=O)(O)O)c2n1,–,–,–,–,–,–,> 300,5.37
Nc1nc(O)c2ncn(C[C@@H](CF)OCP(=O)(O)O)c2n1,–,–,–,–,–,–,103,5.41
COCCNc1nc(N)nc2c1ncn2C[C@H](CF)OCP(=O)(O)O,< 4.00,< 4.00,< 4.00,–,> 100,> 100,–,–
Nc1nc(O)c2ncn(C[C@H](CF)OCP(=O)(O)O)c2n1,–,–,–,–,–,–,> 300,5.23
Nc1nc(N2CCCC2)c2ncn(C[C@@H](CF)OCP(=O)(O)O)c2n1,< 4.00,< 4.00,< 4.70,–,> 100,≥ 100,–,–
CN(C)c1nc(N)nc2c1ncn2C[C@@H](CF)OCP(=O)(O)O,< 3.59,3.94,4.35,8.07 nmol/min/mg,> 255,> 100,–,–
CN(C)c1nc(N)nc2c1ncn2C[C@H](CF)OCP(=O)(O)O,4.29,3.99,< 4.70,23.6 nmol/min/mg,> 287,≥ 100,–,–
Nc1ncnc2c1ncn2CCOCP(=O)(O)O [ADEFOVIR],5.13,5.15,5.68,–,≥ 250,≥ 100,–,–
C[C@H](Cn1cnc2c(N)ncnc21)OCP(=O)(O)O [TENOFOVIR ANHYDROUS],5.34,5.49,–,–,> 250,> 100,–,–
Nc1nc(N)c2ncn(C[C@@H](CF)OCP(=O)(O)O)c2n1,–,–,–,–,–,–,> 300,4.82
COCCNc1nc(N)nc2c1ncn2C[C@@H](CF)OCP(=O)(O)O,< 4.00,< 4.00,< 4.00,–,> 100,> 100,–,–
